# Screens (PubChem)
# UPR CHOP act: apoptotic UPR (CHOP) activation; CHO-CHOP luciferase reporter, luminescence; percent of tunicamycin response over DMSO baseline; activation, % at 10 µM; hit rate 0.34% among 330,000; AID 449763;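 active means at 10 µM dose, activation of 40% or more, normalized to positive control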;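 further: 100% = tunicamycin at 10 µg/mL and 0% = DMSO alone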
#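 System: CHO-CHOP luciferase reporter cell line; amount: 500 cells/well; buffer or medium: F12 medium containing 10% fetal bovine serum; incubation: 6 h compound exposure at 37 °C after overnight seeding; measured by: luciferase luminescence after 10 min with Steady-Glo reagent; evaluation: % reporter activation, DMSO baseline versus tunicamycin full activation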
# CHOP inhibitor: inhibitors of CHOP induction in ER stress response | CHO-K1 CHOP-promoter luciferase, tunicamycin-induced, 15-18 h | inhibition, % at 10 µM | hit rate 3.8% among 220,000;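 active means compounds that reduced the stress-induced luciferase reporter signal by more than about 70% of percent inhibition, limit read from the data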;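 further: 0% = tunicamycin plus vehicle and 100% = wells without tunicamycin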
# H9c2 protect: modulators protecting cardiomyocytes from myocardial damage; H9c2 cardiomyocytes, H2O2 injury protection, ATPLite, 2 h; protection from H2O2 cell death, % at 20 µM; hit rate 0.63% among 360,000; AID 588492;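 active means compounds giving at least 50% protection of heart cells from peroxide-induced death in the single-dose screen, raw or plate-pattern-corrected value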;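 further: 0% = DMSO wells with peroxide and 100% = DMSO wells without peroxide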
# hiPSC survival: increases survival of single human iPS cells; hit rate 0.044% among 360,000; hiPSC single-cell survival, ATPlite luminescence; 100% = ROCK inhibitor wells, 0% = DMSO; AID 602274; survival enhancement, % at 20 µM; in the data active means survival enhancement above about 18%;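 further: cells exposed to compounds for 16 hours before the ATP read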
# UPR XBP1 act: adaptive UPR (XBP1) activation; activation, % at 20 µM; CHO-XBP1 luciferase reporter, IRE1-XBP1 UPR activation, luminescence; percent of tunicamycin response, DMSO as zero; hit rate 0.33% among 330,000;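 active means versus positive control, 20 µM dose yields 30% or more activation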;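 further: 100% = tunicamycin at 10 µg/mL and 0% = DMSO only wells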
#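 Assay system: IRE1-XBP1 luciferase reporter CHO line. Input: 1000 cells/well. Buffer or medium: F12 with 10% serum. Doses: 20 µM, 1% DMSO. Times: overnight seeding at 37 °C, 6 h compound treatment at 37 °C. Technique: Steady-Glo luciferase glow luminescence, 10 min after reagent addition.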
# UPR XBP1 confirm: confirmation of adaptive unfolded protein response (XBP1) activators. shares compounds with UPR XBP1 act. CHO-XBP1 IRE1-XBP1 luciferase reporter, luminescence. AID 485299. activation, % at 20 µM. hit rate 63% among 1,000;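 active means reporter signal at least 30% of the positive control's activation in two or more of four replicate wells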;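 further: plate controls were DMSO negative control for no effect and tunicamycin 10 µg/mL positive control for full effect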
# An asterisk follows results filed as active; / = no result given; ! = repeats disagree. This excerpt belongs to a sample that is enriched for hits.
SMILES,UPR CHOP act,CHOP inhibitor,H9c2 protect,hiPSC survival,UPR XBP1 act,UPR XBP1 confirm
CCOC(=O)c1ccc(-c2ccc3c(=O)c4ccccc4n(C)c3c2)cc1F,1.1,/,3.5,0.3,99.6*,1.9
CCN(CC)C(=O)C1=C(C)N(Cc2ccc(C(C)(C)C)cc2)C(=O)C(CC(=O)NCC2CCCCC2)C1 (stereo not given),/,/,-4.2,-1.2,/,/
COc1ccc(-c2cc(-c3ccc(OC)cc3)nc(-c3ccc4c(c3)NC(=O)CO4)c2)cc1,0.9,11.8,0.8,7.1,37.6*,14.8
O=C(Cn1c2ccccc2c(=O)c2cc([N+](=O)[O-])ccc21)Nc1ccccc1Cl,28.7,36.1,9.2,3.6,118.0*,80.5*
COc1ccc(C(C(=O)NC2CCCC2)N(C(=O)c2snc(-c3ccc(F)cc3)c2N)c2ccccc2)cc1 (stereo not given),19.2,28.4,21.5,-0.2,31.9*,15.9
Cc1ccc(NC(=O)CSc2nc3ccccc3c3nc4ccccc4n23)cc1,38.8,8.8,0.1,-1.6,92.5*,200.3*
CCOc1ccc(N2C(=O)C(=O)/C(=C(/O)c3ccccc3)C2c2ccccc2[N+](=O)[O-])cc1 (stereo not given),0.5,-14.7,1.0,-0.6,33.6*,-0.3
COc1nc(-c2ccccc2)ncc1S(=O)(=O)c1ccccc1,-1.6,13.6,-8.9,1.9,3.5,/
Cc1ccc(Cn2c(C(C)Nc3nc(-c4ccc(F)cc4)cs3)nc3cc(Cl)c(Cl)cc32)cc1 (stereo not given),1.5,/,-6.1,-2.9,34.7*,30.1*
N#C/C(=C\c1ccc(N2CCCC2)c([N+](=O)[O-])c1)c1nc2ccccc2[nH]1,6.1,66.7,2.1,-2.5,111.3*,70.9*
O=C(Nc1ccccc1F)N1CCC(NC(=O)C23CC4CC(CC(C4)C2)C3)CC1,-0.2,/,-3.7,0.6,2.0,/
O=C1/C(=C/c2ccccn2)SC(=S)N1Cc1ccccc1,1.5,15.1,-7.8,0.1,-0.1,/
O=[N+]([O-])c1ccccc1NC(=S)N/N=C/c1ccc(O)c(O)c1,21.4,21.8,40.3,0.2,36.6*,22.9
CCOC(=O)[C@]12CCC=C1N(Cc1ccc(Cl)cc1Cl)C(=O)[C@H](CC(=O)NCc1cccs1)C2,/,/,/,-0.7,/,/
Cc1ccc(NC(=O)Cn2c(/C=C/c3ccccc3)nc3ccccc32)cc1C,27.4,27.8,0.3,-0.2,51.3*,34.9*
CC(C)[C@@H]1CC[C@@H](C)C[C@H]1OC(=O)C[n+]1cc(-c2ccc(Cl)cc2)n2c1CCCCC2,-0.7,9.7,-16.9,-0.8,4.9,/
CC1Cc2ccccc2N1C(=O)C1CC(=O)N(c2ccccc2)C1 (stereo not given),1.1,/,2.7,0.1,1.1,/
COc1ccc(NC(=O)c2cc(C3CCCCN3S(=O)(=O)c3c(C)noc3C)on2)c(C)c1 (stereo not given),/,/,3.3,-3.8,/,/
O=C(Nc1cccc(Cl)c1)c1nc[nH]c1C(=O)NCCCCNC(=O)c1[nH]cnc1C(=O)Nc1cccc(Cl)c1,8.0,/,74.5*,-1.3,60.2*,19.3
COCCCn1cc(CN2CC(N3CCSCC3)CS2(=O)=O)nn1 (stereo not given),/,/,/,1.3,/,/
CCc1nc2ccc(C(=O)NCCOc3ccc(OC)cc3)cn2c1N(C)C(=O)Cc1ccccc1,/,/,9.8,4.8,/,/
COc1ccc(-c2coc3cc4oc(=O)cc(-c5ccccc5)c4cc23)cc1F,0.7,-14.6,32.8,0.3,41.1*,125.0*
CCc1ccc2[nH]c3nc(SCc4nnc(-c5ccc(C)cc5)o4)nnc3c2c1,10.4,28.5,-5.5,-2.9,94.8*,93.1*
COc1ccc(C2/C=C\CN(C(=O)Nc3ccccc3)CC(=O)N2Cc2ccc(F)cc2)cc1 (stereo not given),-0.3,8.8,-8.6,2.9,-2.0,/
COc1cc(CN2CCCCC2)ccc1OCc1ccccc1,3.5,/,9.8,0.4,36.6*,1.3
SMILES,UPR CHOP act,CHOP inhibitor,H9c2 protect,hiPSC survival,UPR XBP1 act,UPR XBP1 confirm
CC(=O)Nc1ccc(CN(C)c2c(C)nc3ccc(C(=O)NCCCN4CCCC4=O)cn23)cc1,/,/,1.1,5.2,/,/
COC(=O)c1ccccc1NC(=O)c1ccc(-c2cccc(Cl)c2)o1,13.6,67.4,14.1,8.4,52.1*,14.7
COc1ccc(-c2noc(CN3CCC(Cc4ccccc4)CC3)n2)cc1,1.9,60.0,-17.1,6.1,-1.8,/
O=c1c2c(-c3ccccc3)csc2ncn1/N=C/c1c2ccccc2cc2ccccc12,1.0,34.2,7.5,6.0,0.7,/
CCOC(=O)c1oc2ccccc2c1NC(=O)c1cccc(OC)c1,-1.6,-22.6,2.5,6.2,-1.2,/
Cc1ccc(OCc2nnc(SCC(=O)Nc3nccs3)n2-c2ccccc2)cc1C,9.0,75.2*,6.9,7.0,35.4*,14.6
COC(=O)[C@H]1C[C@H](OC(=O)Nc2cccs2)[C@@]2(O)CN(S(=O)(=O)c3ccc(C)cc3)CC2[C@H]1C(=O)OC (stereo not given in full),/,/,5.9,2.0,/,/
Nc1nc(Nc2ccc(Cl)cc2)nc2ccccc12,24.5,64.0,-21.6,-3.6,32.8*,25.1
Cc1ccc(Cc2c(C(C)(C)C)nc3cc(C)c(Br)c(C)n23)cc1,/,/,-8.1,-0.1,/,/
N#C/C(=C\c1cccc([N+](=O)[O-])c1)C(=O)NCc1cccnc1,-1.4,-21.1,25.9,12.0,-1.2,/
Cc1ccc(-n2c(COc3c(C)cccc3C)nnc2SCC(=O)Nc2nccs2)cc1,0.4,33.4,-3.2,-1.5,-1.6,/
O=C(NC(=S)Nc1cc(-c2nc3ccccc3[nH]2)ccc1Cl)c1ccc2c(c1)OCO2,18.6,94.4*,19.7,-0.9,95.5*,164.2*
COC(=O)Cn1c2ccc(OC)cc2c2nc3ccccc3nc21,1.2,-5.5,-0.1,-1.1,9.3,/
CCN(CC)c1ccc(-c2nn3c(-c4ccccc4OC)nnc3s2)cc1,2.3,/,-17.9,-1.3,30.4*,31.9*
CCOC(=O)/C(C#N)=C\c1ccc(OCC(=O)Nc2ccc(C)cc2C)c(OC)c1,11.0,53.3,-4.4,-2.2,37.2*,2.2
O=C(O)COc1cccc(NC(=O)c2ccccc2)c1,0.6,-8.8,8.1,0.8,-0.2,/
Cc1cc(NC(=O)CSc2nc3sc(C)c(C)c3c(=O)n2C2CCCC2)no1,3.8,86.5*,-6.2,3.2,57.6*,54.3*
CCN=C1S/C(=C\c2cn(CC(=O)NCc3ccco3)c3ccccc23)C(=O)N1CC,-0.3,/,23.9,0.3,115.7*,97.3*
CC(C)(C)NC(=O)C(c1ccc(-c2ccccc2)cc1)N(C[C@H]1CC[C@@H]([C@@H]2CC[C@H](CO)O2)O1)C(=O)c1ccccc1F (stereo not given in full),1.6,/,-1.3,-1.6,1.2,/
COC(=O)[C@]12CCCCC=C1N(Cc1cccc3ccccc13)C(=O)[C@H](CC(=O)N1CCCCC1)C2,/,/,/,-0.4,/,/
CC(C)c1cc(Cn2c3ccccc3c(=O)n2C(C)C)on1,/,/,4.0,0.7,/,/
CCC(Sc1nc(C)cc(C)n1)C(=O)Nc1nccs1 (stereo not given),-0.3,/,4.0,-0.7,-3.8,/
Cc1ccccc1Cn1cc(NC(=O)c2cc3nc(-c4ccco4)cc(C(F)(F)F)n3n2)cn1,-1.4,-25.9,20.8,0.6,-3.0,/
